PLCg1 inh – PLC-gamma1 (human) inhibition, primary screen; P19174; purified PLC-gamma1, fluorogenic substrate, fluorescence; inhibition, % at 12.2 µM; 370,000 tested, 0.84% active
NTR1 ag – activates human neurotensin receptor 1; activation, % at 20 µM; NTR1-U2OS beta-arrestin-GFP spot imaging, agonist mode; 330,000 tested, 0.17% active; P30989;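 active means activation at or above 40% of the spot to cytoplasm intensity ratio, with at least 20 cells analyzed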
Arr AP2 block – blocks beta-arrestin peptide binding to AP2 adaptin | FITC-arrestin peptide / GST-AP2 beads, flow cytometry; AP2 beta2 appendage carries R879A mutation | inhibition, % at 10 µM | 340,000 tested, 0.31% active | AID 504490;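 active means inhibition above a set limit, near 3 SD of compounds lacking own fluorescence, cut at about 54% in these data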
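System: GST-AP2 R879A glutathione beads | Also added: FITC-arrestin peptide, 50 nM | Times: 12 min plus 1 h, RT | Signal: Bead flow cytometry, FITC channel | Buffer or medium: PBS with 0.05% Tween 20 and 0.1% BSA | Read-out basis: Percent drop in bead-associated FITC signal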
PLC-beta3 inh – blocks human PLC-beta3 enzyme activity; Q01970; Purified PLC-beta3, fluorogenic substrate, fluorescence; inhibition, % at 12.2 µM; 370,000 tested, 0.18% active; AID 720704; in the data active means inhibition above about 11%
Target sequence (Q01970 whole entry, looked up): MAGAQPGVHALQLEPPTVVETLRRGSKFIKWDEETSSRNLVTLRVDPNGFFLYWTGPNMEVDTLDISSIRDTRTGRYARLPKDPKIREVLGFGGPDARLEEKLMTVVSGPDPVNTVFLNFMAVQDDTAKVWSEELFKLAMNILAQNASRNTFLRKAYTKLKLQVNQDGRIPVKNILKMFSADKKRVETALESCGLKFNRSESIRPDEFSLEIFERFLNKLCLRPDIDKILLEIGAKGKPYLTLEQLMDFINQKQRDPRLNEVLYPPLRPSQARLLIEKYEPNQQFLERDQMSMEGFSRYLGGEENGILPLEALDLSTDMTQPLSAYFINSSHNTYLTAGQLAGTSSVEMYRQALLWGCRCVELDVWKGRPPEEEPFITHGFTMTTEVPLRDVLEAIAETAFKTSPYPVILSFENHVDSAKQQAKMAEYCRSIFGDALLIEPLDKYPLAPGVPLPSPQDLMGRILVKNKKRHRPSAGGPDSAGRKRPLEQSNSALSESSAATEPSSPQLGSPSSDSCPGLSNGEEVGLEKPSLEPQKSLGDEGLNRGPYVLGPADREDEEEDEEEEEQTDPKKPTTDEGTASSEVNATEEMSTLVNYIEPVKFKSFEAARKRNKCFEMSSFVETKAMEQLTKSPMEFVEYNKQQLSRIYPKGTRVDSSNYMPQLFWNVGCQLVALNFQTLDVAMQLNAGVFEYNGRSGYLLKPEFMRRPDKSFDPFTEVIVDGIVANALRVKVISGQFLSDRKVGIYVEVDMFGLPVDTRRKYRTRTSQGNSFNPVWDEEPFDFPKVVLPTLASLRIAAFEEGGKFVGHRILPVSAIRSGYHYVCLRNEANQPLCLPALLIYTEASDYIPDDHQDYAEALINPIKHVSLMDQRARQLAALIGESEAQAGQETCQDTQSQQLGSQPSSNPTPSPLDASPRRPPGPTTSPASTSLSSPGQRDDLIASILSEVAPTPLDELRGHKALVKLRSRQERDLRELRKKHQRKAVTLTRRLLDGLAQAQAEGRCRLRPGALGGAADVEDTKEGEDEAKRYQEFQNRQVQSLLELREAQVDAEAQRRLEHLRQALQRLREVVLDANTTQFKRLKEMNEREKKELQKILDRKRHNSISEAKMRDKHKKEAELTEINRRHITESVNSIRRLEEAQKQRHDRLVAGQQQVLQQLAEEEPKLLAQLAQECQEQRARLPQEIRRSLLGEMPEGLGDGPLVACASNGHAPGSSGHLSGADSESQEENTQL
PLCgamma1 ctr – inhibits human PLC-gamma1 in PLC-beta3 counter-screen; shares compounds with PLCg1 inh; inhibition, % at 12.3 µM; 3,300 tested, 3.1% active; purified PLC-gamma1, fluorogenic substrate, fluorescence
PLCbeta3 conf – confirmation of human PLC-beta3 inhibitors. shares compounds with PLCg1 inh. purified PLC-beta3, fluorogenic substrate fluorescence. inhibition, % at 12.3 µM. 3,300 tested, 1% active. AID 743261; in the data active means inhibition above about 11%
Of the large screens only hits and unclear results are named; the others gave an inactive call (follow-up assays come after a bar, where shown). Shown are actives, neighbours in structure and some others; about 1.3% of the full set was active somewhere. Unless noted, no stated cut-off is given here; in the data, active means inhibition above about 9.5%; inactive means the rest.

Cn1c(N)c(C(=O)COC(=O)c2cc3ccccc3cc2O)c(=O)n(C)c1=O	none
CCCCn1c(-c2nonc2NC(=O)c2ccccc2Cl)nc2ccccc21	PLCg1 inh 12.3 (no result: NTR1 ag) | PLCgamma1 ctr inactive | PLCbeta3 conf inactive
O=C(Cc1cccs1)Nc1ccc(Cl)c(S(=O)(=O)N2CCOCC2)c1	none
COC(=O)[C@]12C[C@H](CC(=O)NCCCCc3ccccc3)C(=O)N(Cc3cccc4ccccc34)C1=C[C@H](C(C)C)O[C@@H]2C1CC1	PLCg1 inh 13 (no result: NTR1 ag, Arr AP2 block) | PLCgamma1 ctr inactive | PLCbeta3 conf inactive
CN(Cc1cn(C)nc1-c1ccc(Oc2ccccc2)cc1)Cc1cnc2ccccn12	none
CC(=O)Nc1ccc(C2=NN(CC#N)C(=O)SC2)cc1	none
Cc1cc2c(nc1C)CCCN2Cc1ccccc1C(F)(F)F	none (no result: NTR1 ag, Arr AP2 block)
Cc1ccc(NC(=O)COC(=O)CN2C(=O)C3CCCCC3C2=O)cc1S(=O)(=O)N1CCOCC1 (stereo not drawn)	none
Cc1cc(C)nc(N/N=C/c2ccccc2OCc2ccc([N+](=O)[O-])cc2)n1	PLCg1 inh 13 | PLCgamma1 ctr inactive | PLCbeta3 conf inactive
CCOC(=O)CC1(C)Oc2ccccc2N1S(=O)(=O)c1ccc(C)cc1 (stereo not drawn)	PLCg1 inh 9.8 (no result: NTR1 ag, Arr AP2 block) | PLCgamma1 ctr inactive | PLCbeta3 conf inactive
O=C(NCc1cccnc1)Nc1ccc(Cl)c(Cl)c1	PLCg1 inh 9.6 | PLCgamma1 ctr inactive | PLCbeta3 conf inactive
Cc1cccc(C)c1NC(=O)Cn1nnc(-c2ccncc2)n1	none (no result: NTR1 ag, Arr AP2 block)
O=C1[C@H](Cc2ccccc2)NCCCC[C@@H](c2ccc(Cl)cc2)N1Cc1ccccc1	PLCg1 inh 16.2 (no result: NTR1 ag) | PLCgamma1 ctr inactive | PLCbeta3 conf inactive
CC(Sc1nnc(C2CC2)n1N)C(=O)NC1CCCCC1C (stereo not drawn)	PLCg1 inh 9.9 | PLCgamma1 ctr inactive | PLCbeta3 conf inactive
CN(c1ccc(F)cc1)S(=O)(=O)c1ccc(Cl)c(C(=O)Nc2ccncc2)c1	none
Cc1ccc(-c2cc(C(=O)Nc3c(C)n(C)n(-c4ccccc4)c3=O)c3ccccc3n2)cc1	none
C[C@H]1[C@H](NC(=O)c2ccc(C(C)(C)C)cc2)CC[C@@]23CCCN2C(=O)CCC[C@@H]13	none (no result: NTR1 ag, Arr AP2 block)
O=C(O)c1ccc2c(c1)C(=O)N(c1ccccc1-c1ccccc1)C2=O	none
CCCC(=O)Nc1c(-c2ccccc2Cl)c(=O)c2ccccc2n1C	PLCg1 inh 13 | PLCgamma1 ctr inactive | PLCbeta3 conf inactive
NC(=O)CSc1nnc(NC(=O)C23CC4CC(CC(C4)C2)C3)s1	none (no result: PLCg1 inh, PLC-beta3 inh)
CC1(C(=O)Nc2ccc(F)cc2F)CCN1C(=O)Cc1ccc(Cl)cc1Cl (stereo not drawn)	none (no result: NTR1 ag, Arr AP2 block)
COc1ccc(CCNC(=O)CSc2ncn[nH]2)cc1	PLCg1 inh 10 | PLCgamma1 ctr inactive | PLCbeta3 conf inactive
CC(=O)Nc1ccc(NC(=O)COC(=O)c2ccc(C)s2)cc1	PLCg1 inh 10.9 | PLCgamma1 ctr inactive | PLCbeta3 conf inactive
COC(=O)C12OCC34C(CC5C(C)=C(O)C(=O)CC5(C)C3C(O)C1O)OC(=O)C(OC(=O)C=C(C)C)C24 (stereo not drawn)	PLCg1 inh 12 (no result: NTR1 ag) | PLCgamma1 ctr inactive | PLCbeta3 conf inactive
CC(C)[C@H]1CN=C2N(CCNC(=O)CCC3CCCCC3)[C@H](Cc3ccc(O)cc3)CN21	PLCg1 inh 18 | PLCgamma1 ctr inactive | PLCbeta3 conf inactive
COC(=O)c1ccc(C2/C(=C(/O)c3ccc(OC)cc3)C(=O)C(=O)N2CC2CCCO2)cc1 (stereo not drawn)	none
CCOC(=O)C1=C(COC(=O)COc2ccccc2C=O)NC(=O)NC1C (stereo not drawn)	none
CC(C)(CO)Cc1cc(C(C)(C)C)c(O)c(C(C)(C)C)c1	PLCg1 inh 11 | PLCgamma1 ctr inactive | PLCbeta3 conf inactive
Cc1ccc(Oc2ccc(/C=N/O)cn2)cc1	PLCg1 inh 14 | PLCgamma1 ctr inactive | PLCbeta3 conf inactive
O=C(NCC1CCCO1)c1nnc(Cc2ccc(F)cc2)o1 (stereo not drawn)	PLCg1 inh 11 | PLCgamma1 ctr inactive | PLCbeta3 conf inactive
C=CCN1C[C@@H](COCc2ccccc2)OCCS1(=O)=O	none (no result: NTR1 ag, Arr AP2 block)
Cc1cc(N2CCN(CC(C)(C)O)C[C@@H]2C)ccc1N1CCN(Cc2ccccc2)[C@H](C)C1	none (no result: NTR1 ag, Arr AP2 block)
COC(=O)[C@]12CCCCC=C1N(Cc1ccc(OC)cc1)C(=O)[C@@H]2CC(=O)NCc1ccccc1	none (no result: NTR1 ag, Arr AP2 block)
COc1cc(CNc2ccc(N3CCCC3)cc2)cc(Cl)c1OC	none
O=C(c1ccc(F)cc1Cl)N(Cc1ccccn1)CC1CCCO1 (stereo not drawn)	none (no result: NTR1 ag, Arr AP2 block)
O=C(CN1CCC(n2nnc3cc(C(F)(F)F)ccc32)CC1)N1CCc2ccccc21	PLCg1 inh 13.4 | PLCgamma1 ctr inactive | PLCbeta3 conf inactive
CCNC(=O)C1(C)CCN1C(=O)CCc1cccc(Cl)c1 (stereo not drawn)	PLCg1 inh 14 (no result: NTR1 ag, Arr AP2 block) | PLCgamma1 ctr inactive | PLCbeta3 conf inactive
Cc1ccc(NC(=O)CSc2ccccc2)cc1S(=O)(=O)N1CCCCC1	none
COc1ccc([N+](=O)[O-])cc1NC(=O)CSCc1ccc(Br)cc1	PLCg1 inh 11 | PLCgamma1 ctr inactive | PLCbeta3 conf inactive
O=[N+]([O-])c1ccc(N/N=C/c2cccc(O)c2O)c(S(=O)(=O)N2CCOCC2)c1	PLCg1 inh 15 | PLCgamma1 ctr inactive | PLCbeta3 conf inactive
Cc1nn(-c2ccccc2)c(C)c1NC(=O)c1cccs1	PLCg1 inh 12 | PLCgamma1 ctr inactive | PLCbeta3 conf inactive
CCOC(=O)C1CCN(C(=O)c2c(-c3c(F)cccc3Cl)noc2C)CC1	PLCg1 inh 10 | PLCgamma1 ctr inactive | PLCbeta3 conf inactive
Cc1ccccc1CN1CCN(CC(=O)NCCCN2CCN(c3ccc(F)cc3)CC2)C1=O	PLCg1 inh 9.6, PLC-beta3 inh 13.3 | PLCgamma1 ctr inactive | PLCbeta3 conf inactive
Cc1c(C(c2cccc([N+](=O)[O-])c2O)c2c(C)n(C)n(-c3ccccc3)c2=O)c(=O)n(-c2ccccc2)n1C	none
CC(=O)Nc1ccc(S(=O)(=O)NCC(=O)OCC(=O)N2CCc3ccccc32)cc1	PLCg1 inh 13 | PLCgamma1 ctr inactive | PLCbeta3 conf inactive
COC(=O)C[C@H]1CC[C@H]2[C@H](COc3ccc(NC(=O)c4cccs4)cc3C(=O)N2C)O1	none (no result: NTR1 ag, Arr AP2 block)
Cc1ccc(COc2ccc(/C=N/O)cc2)cc1	none
O=C(CN1C(=O)/C(=C/c2ccco2)SC1=S)Nc1ccc(C(=O)O)c(O)c1	PLCg1 inh 58 | PLCgamma1 ctr 40 | PLCbeta3 conf inactive
C#CCN1CC(N(C)CCOC(=O)c2ccc(C(C)(C)C)cc2)CS1(=O)=O (stereo not drawn)	none (no result: NTR1 ag, Arr AP2 block)
O=C1c2ccccc2C(=O)N1Cc1nc2ccccc2c(=O)n1CCCn1ccnc1	PLCg1 inh 11.6 (no result: NTR1 ag) | PLCgamma1 ctr inactive | PLCbeta3 conf inactive

High-throughput results deposited in PubChem by several laboratories.
